# This is a sample that favours compounds with a hit; in the whole collection about 2.4% have one here.
# Myeloid diff 2 = compounds promoting myeloid differentiation. ER-HoxA9 myeloid progenitors, lysozyme-GFP differentiation, flow cytometry. calls only at 10 µM. actives 1% (n = 360,000);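 active = normalized GFP-positive differentiation at or above the plate's own cutoff, the solvent-only control mean plus 3 SD; inconclusive = no clear call, values can overlap the other calls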;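 also: cells exposed to compound for four days before flow analysis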
# NRP1-CendR mod = alters CendR peptide binding to human NRP-1; inhibition, % at 25 µM; FAM-RPARPAR peptide binding to NRP-1, fluorescence polarization; AID 602438; actives 0.85% (n = 360,000); O14786;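 active = inhibition or corrected inhibition above about 18%, plus a signal ratio from 0.5 to 1.5, limit read from the data, passing the limit was not always enough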
# Target sequence (O14786 whole entry, looked up): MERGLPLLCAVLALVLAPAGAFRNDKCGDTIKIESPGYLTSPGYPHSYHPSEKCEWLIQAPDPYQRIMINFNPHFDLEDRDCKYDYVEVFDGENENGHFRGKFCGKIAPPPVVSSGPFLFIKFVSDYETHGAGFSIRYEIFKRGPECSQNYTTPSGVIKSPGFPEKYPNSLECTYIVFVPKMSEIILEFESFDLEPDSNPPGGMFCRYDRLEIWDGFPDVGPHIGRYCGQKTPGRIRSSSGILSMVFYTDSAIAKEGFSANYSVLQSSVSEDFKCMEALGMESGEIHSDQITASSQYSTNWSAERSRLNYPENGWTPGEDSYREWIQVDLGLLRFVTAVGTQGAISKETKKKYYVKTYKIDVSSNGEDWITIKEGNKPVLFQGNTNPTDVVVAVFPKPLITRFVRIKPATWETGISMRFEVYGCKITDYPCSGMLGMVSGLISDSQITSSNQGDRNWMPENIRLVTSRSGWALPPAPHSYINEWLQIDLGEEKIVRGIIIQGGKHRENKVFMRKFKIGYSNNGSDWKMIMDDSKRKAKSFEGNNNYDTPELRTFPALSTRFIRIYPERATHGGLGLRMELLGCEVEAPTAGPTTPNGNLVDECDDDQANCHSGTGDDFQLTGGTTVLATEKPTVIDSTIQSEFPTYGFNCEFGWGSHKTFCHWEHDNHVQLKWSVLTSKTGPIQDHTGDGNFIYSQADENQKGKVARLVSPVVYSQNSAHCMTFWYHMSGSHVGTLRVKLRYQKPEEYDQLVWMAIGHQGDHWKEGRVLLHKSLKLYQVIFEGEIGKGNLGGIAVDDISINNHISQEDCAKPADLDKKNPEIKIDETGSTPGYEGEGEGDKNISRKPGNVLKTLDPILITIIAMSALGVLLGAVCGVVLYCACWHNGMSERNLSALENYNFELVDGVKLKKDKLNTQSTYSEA
# beta cell repl = induces beta-cell replication in MIN6 cells; MIN6 cells proliferation, ATPlite luminescence, 48 h; cells starved in 0.2% serum; 100% = growth in 10% serum; proliferation, % at 10 µM; actives 0.29% (n = 330,000);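 active = compounds whose signal lies at least 3.5 SD above the mean of all wells on their plate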;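 also: 0% = DMSO-treated cells in low-serum medium and 100% = 10% serum control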
# SENP1 inh = blocks the human SENP1 SUMO protease catalytic domain. actives 0.21% (n = 360,000). inhibition, % at 10 µM. recombinant SENP1 catalytic domain, CyPet-SUMO1-YPet FRET cleavage. Q9P0U3;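 active = inhibition at least 30% at 10 µM, raw YFP signal under a set limit, fluorescence ratio 0.5 to 1.5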;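 also: 0% = enzyme with DMSO and 100% = no enzyme wells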
#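 Test system: recombinant human SENP1 catalytic domain, His6-tagged / Medium: pH 8 Tris buffer with EDTA, NaCl, BME, BSA, NP40, catalase / Also added: SUMO1 FRET substrate flanked by Cypet and Ypet, 25 nM / Times: 50 min reaction at room temperature / Signal: FRET, CFP and YFP emission / Control set: no-enzyme low control and enzyme-plus-DMSO high control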
# DAGLB inh = blocks human DAGLB lipase activity | Q8NCG7 | HEK293T DAGLB membrane lysate, EnzChek fluorogenic substrate | inhibition, % at 5.17 µM | actives 0.059% (n = 340,000); in the data active = inhibition above about 34%;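 also: 0% = enzyme with vehicle and 100% = wells lacking enzyme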
# MT1-MMP act inh = blocks activation of human MT1-MMP | P50281 | HT1080 RFP-PRO-GFP cells, GFP/RFP ratio fluorescence, overnight; percent of plate control window, DMSO zero | GFP/RFP ratio change, % at 20 µM | actives 0.061% (n = 360,000);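 active = GFP/RFP ratio change of at least 30% with cell ATP level not reduced by more than half and red fluorescence within 50% of control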
#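 Assay system: HT1080 cells carrying an RFP-PRO-GFP reporter | Dosing: Single dose of 20 µM compound, 1% DMSO final | Incubation: Cells overnight before dosing, compound overnight, 37 °C, 5% CO2 | Evaluation: GFP/RFP fluorescence ratio | Control set: DMSO and RFP-L50D-GFP cell wells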
# Myeloid diff = myeloid differentiation induction | calls only | actives 2% (n = 2,300) | ER-HoxA9 myeloid progenitors, GFP/Mac1 double-positive flow | shares compounds with Myeloid diff 2;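 active = share of green or green-and-red cells above 9 and 9% in run 1 or 4 and 3% in run 2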
# GFP autofluor = flagged as fluorescent in myeloid differentiation counter-screen. shares compounds with Myeloid diff 2. ER-HoxA9 myeloid progenitors, no estrogen, GFP autofluorescence flow cytometry; vehicle wells 0%, positive control 100%. fluorescence response, % (test concentration not listed). actives 7.4% (n = 2,300). AID 651707;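 active = over 5% cells positive for green fluorescent reporter, or over 2% positive for both it and APC stain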;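 also: range taken on the double positive population between DMSO and positive control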
# * = called active by the depositor; i = inactive; ? = inconclusive; nt = no result shown; + = active, no number.
SMILES,Myeloid diff 2,NRP1-CendR mod,beta cell repl,SENP1 inh,DAGLB inh,MT1-MMP act inh,Myeloid diff,GFP autofluor
Cc1cccc(CNc2ncc(-c3cccc([N+](=O)[O-])c3)n2C)c1,i,0,-5,1,4,2,i,0
O=C(COc1ccccc1Cl)NCCNC(=O)c1ccncc1,i,12,5,0,0,3,i,0
O=C(CCc1nnc(Cc2c[nH]c3ccccc23)o1)NCC1CC12CCCCC2 (stereo unspecified),i,-4,-4,0,2,-4,i,1
COc1cccc(CNC(=O)CCC2CCCN(C(=O)c3ccc(C)nc3)C2)c1 (stereo unspecified),+,6,-3,-2,1,-1,i,0
Cc1ccc(S(=O)(=O)NC(CC(C)C)C(=O)NCC(C)(C)N2CCOCC2)cc1 (stereo unspecified),i,-7,6,3,0,4,nt,nt
O=C(COC(=O)Cn1cnc2ccccc21)Nc1ccc(OC(F)F)cc1,i,4,-3,0,-6,-4,nt,nt
CCOC(=O)c1cc2c(=O)n3ccccc3nc2n(C(C)C)c1=NC(=O)c1c(-c2c(F)cccc2Cl)noc1C,+,-4,-5,-26,4,-7,i,0
COc1cc(CNc2ccc3[nH]c(=O)[nH]c3c2)ccc1OCc1ccc(F)cc1,i,6,-2,0,3,1,i,0
COc1ccccc1CNC(=O)c1ccc(S(=O)(=O)N(C)C)cc1,i,-2,0,3,1,4,i,0
C=C(C)[C@@H]1C2=CC(C(=O)OC)=C(C[C@H](C(=C)C)[C@H]3O[C@H]3C3=C[C@H]1OC3=O)O2,i,-1,nt,0,nt,1,i,0
CNC(=O)c1nn(-c2ccc(Cl)cc2)ccc1=O,i,5,-3,2,1,-1,nt,nt
Cc1cccc(NC(=S)Nc2cccc3ccccc23)c1,i,7,-8,-18,1,0,nt,nt
Cc1ccc(S(=O)(=O)NCc2ccco2)cc1C(N)=O,+,-3,1,0,1,4,i,0
COc1ccc(OC)c(N=c2oc3cc(O)ccc3cc2C(N)=O)c1,?,-19,-4,-20,2,0,nt,nt
COc1ccc(-c2noc(CCC(=O)N3CCN(c4cccc(C(F)(F)F)c4)CC3)n2)cc1,+,10,-4,2,0,4,i,0
O=C(CC(=O)c1ccccc1)CC(O)(C=Cc1ccccc1)c1ccccc1 (stereo unspecified),?,2,nt,-4,-15,2,nt,nt
Cc1onc(-c2ccccc2Cl)c1C(=O)N1C=CC(C(F)(F)Cl)=NCC1,+,-10,-1,-1,-1,1,i,0
O=Cc1sc(Nc2ccccc2)nc1Cl,+,-87,-2,-27,-2,-48,i,52*
Cc1ccc(C)c(N2CCN(S(=O)(=O)c3cc4c(cc3C)NC(=O)CO4)CC2)c1,i,6,0,0,-2,0,nt,nt
C#Cc1ccc(CN2CCCC(C(=O)Nc3ccccc3Oc3cccnc3)C2)cc1 (stereo unspecified),i,4,-1,-1,0,-4,nt,nt
CCC(c1nc2ccccc2[nH]1)n1c(=O)c(-c2cccnc2)nc2ccccc21 (stereo unspecified),i,8,nt,-2,nt,1,nt,nt
Cc1cccc(C)c1-n1nnnc1S(=O)(=O)Cc1ccccc1Cl,i,12,-4,1,-5,1,i,0
C=CCN1C(=O)C(O)(CC(=O)c2ccc(OC)cc2OC)c2cc(Br)ccc21 (stereo unspecified),i,-2,-1,-1,-2,0,i,0
CC1CCc2sc(C(=O)NN=C3CCCC3)cc2C1 (stereo unspecified),+,-10,nt,2,-8,1,i,0
Cc1ccc(-c2nc(SCC(=O)NCC3CCCO3)c(-c3ccc(C)cc3)[nH]2)cc1 (stereo unspecified),i,-4,-5,2,2,-2,i,0
SMILES,Myeloid diff 2,NRP1-CendR mod,beta cell repl,SENP1 inh,DAGLB inh,MT1-MMP act inh,Myeloid diff,GFP autofluor
O=C(c1ccco1)N1N=C(C2CCCCC2)CC1(O)C(F)(F)F (stereo unspecified),i,-8,1,1,-3,-4,nt,nt
Cc1ccc(/C=C/C(=O)Nc2cc(=O)n(C)c(=O)n2C)o1,i,0,0,-12,1,-11,nt,nt
Cc1cc(C)nc(SCc2ccc(C(=O)N/N=C/c3ccccn3)cc2)n1,i,5,-2,-6,1,3,i,0
COC(=O)C1CCCN1C(=O)c1cccs1 (stereo unspecified),+,9,0,2,-3,0,i,0
C[C@@H]1CN([C@H](C)CO)C(=O)c2cc(NC(=O)Nc3cccc4ccccc34)ccc2O[C@H]1CN(C)Cc1ccc(C(F)(F)F)cc1,i,-26,-5,1,1,2,nt,nt
Cc1ccc(N2CCN(C(=S)c3ccc(-c4ccccc4[N+](=O)[O-])o3)CC2)cc1,i,-4,-4,-1,8,2,nt,nt
CN(CC(=O)Nc1ccc(N2CCOCC2)cc1)C(=O)CCc1ccccc1Cl,i,-3,1,-4,0,nt,nt,nt
CC1CC2(CCCCC2)Nc2c1ccc1ccccc21 (stereo unspecified),+,1,-3,-80,2,-29,i,12*
Cc1ccc(O)c(NC(=O)c2cc3nc4c(c(C(F)(F)F)n3n2)CCc2ccccc2-4)c1,i,2,-5,1,1,11,i,0
COc1cc(NC(=S)Nc2ccccn2)c(OC)cc1Cl,i,-4,4,2,-1,-1,i,0
Cc1ccc(-c2cc(C(=O)O)n(-c3ccc(S(N)(=O)=O)cc3)n2)cc1,i,16,3,1,-2,-2,nt,nt
CC(C)n1nnnc1C1c2ccccc2C(=O)N1Cc1ccco1 (stereo unspecified),+,-15,nt,2,nt,-1,i,2
COc1ccc(C(c2nnnn2CCc2ccccc2)N2CCN(C3CCCC3)CC2)cc1 (stereo unspecified),i,3,-3,3,0,2,nt,nt
CC1(C(=O)OCC(=O)Nc2ccc(S(=O)(=O)N3CCOCC3)cc2)CC1(Cl)Cl (stereo unspecified),i,4,-1,1,-4,2,nt,nt
Cc1ccc(S(=O)(=O)N2[C@@H](c3ccc4c(c3)OCO4)C(C(=O)O)=C[C@H]2CC2CCCC2)cc1,+,-4,-2,-15,2,5,i,0
CC(C)=CCN1CCN(Cc2cn(C(C)C)c3ccccc23)CC1CCO (stereo unspecified),i,17,-5,0,-13,-3,nt,nt
